In paper PMC7115421 (European Journal of Medicinal Chemistry, 2009):

Tests used:
[1] = tested on: MDA-MB468 breast cancer cell line; test: SRB cytotoxicity assay, MDA-MB468; format: cell-based; details: Homo sapiens
In short: (§1)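 Cells grown in RPMI 1640 with 10% FBS and 2 mM L-glutamine at 37 °C, 5% CO2. 5000–10,000 cells/well seeded 24 h before dosing. Seven concentrations from 2–10-fold serial dilutions; medium with matched DMSO as control. After 48 h: TCA fixation (60 min, 4 °C), 0.4% SRB, Tris solubilisation, absorbance 515–564 nm. Growth = (Ti−Tz)/(C−Tz)×100. GI50 from variable-slope sigmoidal fit; triplicates, ≥3 experiments.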

[2] = tested on: 184B5 immortalized breast cell line; test: SRB cytotoxicity assay, 184B5 non-cancer cells; format: cell-based, human; details: for killing of 184B5 non-cancer cells (in words): combined with constant amount of Akt inhibitors 7–10 (0.04, 0.4, 3.5, 0.5 μM)
[3] = tested on: MCF7 breast cancer cell line; test: SRB cytotoxicity assay, MCF7; format: cell-based, human
In short: as §1

[4] = tested on: MDA-MB468, MDA-MB231 and MCF7 breast cancer cell lines; test: SRB cytotoxicity assay, three breast cancer cell lines together; format: cell-based, human; details: for sensitization of cell killing by PI3K-Akt inhibitors (in words): in combination with GI20 doses of PI3K-Akt inhibitors, three breast cancer cell lines
In short: (§2)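 Cells plated at 5000–10,000/well and held 24 h at 37 °C, 5% CO2; time-zero wells TCA-fixed. Test compound from DMSO stock, seven concentrations (2–10-fold dilutions), 48 h; DMSO-matched medium control. Cold TCA fixation (10% final), 60 min, 4 °C; 0.4% SRB stain; Tris base solubilisation; A515–564 nm. Growth % = (Ti−Tz)/(C−Tz)×100; GI values from variable-slope sigmoidal fit; triplicates, ≥3 independent experiments.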

[5] = tested on: MDA-MB231 breast cancer cell line; test: SRB cytotoxicity assay, MDA-MB231; format: cell-based; details: Homo sapiens
In short: as §1

[6] = tested on: MDA-MB468, MDA-MB231, MCF7 and 184B5; test: SRB cytotoxicity assay, all four cell lines together; format: cell-based, human; details: for cytotoxicity (in words) on the four cell lines: PI3K-Akt inhibitor alone; for average GI20 values on the four cell lines: average over MDA-MB468, MDA-MB231, MCF7, 184B5
In short: as §2

What does the source list for `CCN(CC)CCCC(C)Nc1ccnc2cc(Cl)ccc12` (centres unmarked) [Compound 1, Chloroquine diphosphate]?
IC50 ([1]; MDA-MB-468): 28.6 µM; GI50 ([1]; MDA-MB-468, 48 h): 28.6 ± 1.25 µM; IC50 ([2]; Homo sapiens, 184B5): 76.1 µM; IC50 ([3]; Homo sapiens, MCF7): 38.4 µM; GI50 ([3]; Homo sapiens, MCF7, 48 h): 38.4 ± 1.2 µM; GI50 ([4]; Homo sapiens, read-out: GI50 on the cancer cell lines (range)): 22.5 to 38.4 µM; IC50 ([5]; MDA-MB-231): 22.5 µM; GI50 ([5]; MDA-MB-231, 48 h): 22.5 ± 1.44 µM

With `CCCCNc1ccnc2cc(Cl)ccc12` [Compound 2, Butyl-(7-chloro-quinolin-4-yl)-amine] as the molecule, how does the “killing of 184B5 non-cancer cells (in words)” value [2] read?
Its value is “effectively killed”.

What about the “sensitization of cell killing by PI3K-Akt inhibitors (in words)” value [4] of the same molecule?
Its value is “generally not effective sensitizers”.

How did the “killing of 184B5 non-cancer cells (in words)” value [2] turn out when `CCCCNc1ccnc2cc(F)ccc12` [Compound 3, Butyl-(7-fluoro-quinolin-4-yl)-amine] was run?
The value was “effectively killed”.

What about the “sensitization of cell killing by PI3K-Akt inhibitors (in words)” value [4] of the same molecule?
The value was “generally not effective sensitizers”.

With `CN(C)CCNc1ccnc2cc(Cl)ccc12` [Compound 4, N′-(7-Chloro-quinolin-4-yl)-N,N-dimethyl-ethane-1,2-diamine] as the molecule, how does the “sensitization of cell killing by PI3K-Akt inhibitors (in words)” value [4] read?
Its value is “substantial enhancement of cell killing”.

With `CN(C)CCNc1ccnc2cc(F)ccc12` [Compound 5, N′-(7-Fluoro-quinolin-4-yl)-N,N-dimethyl-ethane-1,2-diamine] as the molecule, how does the “sensitization of cell killing by PI3K-Akt inhibitors (in words)” value [4] read?
The value was “substantial enhancement of cell killing”.

How did the “sensitization of cell killing by PI3K-Akt inhibitors (in words)” value [4] turn out when `COc1ccc2c(NCCN(C)C)ccnc2c1` [Compound 6, N′-(7-Methoxy-quinolin-4-yl)-N,N-dimethyl-ethane-1,2-diamine] was run?
Its value is “not very effective”.

For `CC[n+]1c(C=CN(C)c2ccccc2)n(-c2ccccc2)c2ccc(-c3nc4ccccc4s3)cc21.[I-]` [Compound 7, 6-Benzothiazol-2-yl-1-ethyl-2-[2-(methyl-phenyl-amino)-vinyl]-3-phenyl-3H-benzoimidazol-1-ium Iodide], which “cytotoxicity (in words) on the four cell lines” value [6] is on record?
Its value is “the most cytotoxic”.

What about the “average GI20 values on the four cell lines” value [6] of the same molecule?
Its value is 0.04 µM.

Which “cell killing (in words) of MCF7” value ([3]; PI3K-Akt inhibitor alone, not other cells examined) does the source give for `O=c1[nH]c2ccccc2n1C1CCN(Cc2ccc(-c3nc4cc5nc[nH]c5cc4nc3-c3ccccc3)cc2)CC1` [Compound 8, 1-{1-[4-(7-Phenyl-1H-imidazo[4,5-g]quinoxalin-6-yl)-benzyl]-piperidin-4-yl}-1,3-dihydro-benzoimidazol-2-one] here?
The value was “killed MCF7 cells effectively”.

How did the “cytotoxicity (in words) on the four cell lines” value [6] turn out when `CCN(CC)CCCCN1c2ccccc2OC2C=CC(Cl)=CC21.Cl` (centres unmarked) [Compound 9, [4-(2-chloro-4a,10a-dihydro-phenoxazin-10-yl)-butyl]-diethyl-amine hydrochloride] was run?
Its value is “only week cytotoxicity”.

`O=c1cc(N2CCOCC2)oc2c(-c3ccccc3)cccc12` [Compound 10, 2-Morpholin-4-yl-8-phenyl-chromen-4-one] was tested. Which “average GI20 values on the four cell lines” value [6] did it give?
The value was 0.52 µM.
